Measured values taken from paper PMC6420784 (Clinical lung cancer, 2018).
Where “and” joins values, the source holds several entries; their conditions need not be identical. Identical values can stand only once. Marks after values point to notes of the source that are not given here. Values belong to the compound of their own block, whether it stands above or below them.

Legend:
[1] = test system: patients with KRAS-mutated metastatic NSCLC; test: Phase Ib safety: adverse events, dose-limiting toxicities, MTD; format: in vivo, human; conditions: for patients with AEs leading to dose interruptions or dose modifications: all dose levels, of the named drug
How it was run: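 Two 3 + 3 escalations. First, JAK/TBK1 inhibitor 100–200 mg q.d. or b.i.d. with MEK1/2 inhibitor 1.0 mg q.d. (level −1: 100 mg with 0.5 mg). Then MEK inhibitor 1.5 and 2.0 mg q.d. at the other drug's MTD. DLTs scored over the first 28-day cycle. MTD was the level below that with ≥2 DLTs. AEs recorded from first dose to 30 days post-dose, coded by MedDRA 19.1 and graded by CTCAE 4.03.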

[2] = test system: previously treated KRAS-mutated advanced NSCLC; conditions: single-agent trametinib 2.0 mg q.d., 10 of 86 patients; cited from earlier work
[3] = Plasma pharmacokinetics of momelotinib and M-21; format: in vivo, human; conditions: for Cmax and AUCtau with b.i.d. dosing: across 100 mg and 150 mg dose levels (dose levels 2B, 3, and I); for dose proportionality of Cmax and AUCtau: day 15 of cycle 1, between dose level 1 (100 mg q.d.) and dose level 2A (200 mg q.d.); for Cmax / Tmax / half-life: human, oral; for Cmax: mean (%CV); for Cmax / Tmax / half-life / AUCtau, mean (%CV): momelotinib in plasma; for Tmax: median (Q1, Q3); for half-life: t1/2, median (Q1, Q3)
[4] = test system: KRAS-mutated metastatic NSCLC; test: Phase Ib efficacy: tumor response per RECIST, PFS, OS; format: in vivo, human; conditions: all 21 patients, n = 10
How it was run: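 Open-label, nonrandomized phase Ib in platinum-treated, refractory KRAS-mutated metastatic NSCLC (ECOG 0–1, measurable disease). Patients dosed until progression, unacceptable toxicity, consent withdrawal or refusal. CT at baseline and every 8 weeks, scored by RECIST 1.1. DCR at week 8 (CR+PR+SD) and ORR (CR+PR) given per dose level with Clopper–Pearson 90% CIs. PFS and OS by Kaplan–Meier. All enrolled patients analysed.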

myelofibrosis patients = conditions: once daily (q.d.), previously established; cited from earlier work
[5] = plasma, day 15 of cycle 1, M1: momelotinib 100 mg q.d. with trametinib 1.0 mg q.d.
[6] = plasma, day 15 of cycle 1, M2A: momelotinib 200 mg q.d. with trametinib 1.0 mg q.d.
[7] = plasma, day 15 of cycle 1, M2B: momelotinib 100 mg b.i.d. with trametinib 1.0 mg q.d.
[8] = plasma, day 15 of cycle 1, M3: momelotinib 150 mg b.i.d. with trametinib 1.0 mg q.d.
[9] = plasma, day 15 of cycle 1, TI: momelotinib 150 mg b.i.d. with trametinib 1.5 mg q.d.

SMILES: CC(=O)Nc1cccc(-n2c(=O)n(C3CC3)c(=O)c3c(Nc4ccc(I)cc4F)n(C)c(=O)c(C)c32)c1 [trametinib]
patients with AEs leading to dose interruptions or dose modifications [1]: 52.4%
maximum tolerated dose (MTD) of trametinib ([1]; q.d., in combination with momelotinib 150 mg b.i.d. (dose level M3)): 1.0 mg and 1 mg
PR [2]: 11.6%

Cmax and AUCtau with b.i.d. dosing [3]: similar
dose proportionality of Cmax and AUCtau [3]: more than dose-proportional increases
M-21/Momelotinib Ratio, AUCtau, mean (%CV) [3, 5]: 2.6 (44.6)
M-21/Momelotinib Ratio, Cmax, mean (%CV) [3, 5]: 2.2 (52.0)
M-21/Momelotinib Ratio, AUCtau, mean (%CV) [3, 6]: 1.7 (52.8)
M-21/Momelotinib Ratio, Cmax, mean (%CV) [3, 6]: 1.2 (47.2)
M-21/Momelotinib Ratio, Cmax, mean (%CV) [3, 7]: 1.7 (38.3)
M-21/Momelotinib Ratio, AUCtau, mean ([3]; plasma, day 15 of cycle 1, M2B: momelotinib 100 mg b.i.d. with trametinib 1.0 mg q.d., n = 1): 2.7^c
M-21/Momelotinib Ratio, AUCtau, mean (%CV) [3, 8]: 1.3 (40.3)
M-21/Momelotinib Ratio, Cmax, mean (%CV) [3, 8]: 1.3 (25.8)
M-21/Momelotinib Ratio, AUCtau, mean (%CV) [3, 9]: 1.4 (20.6)
M-21/Momelotinib Ratio, Cmax, mean (%CV) [3, 9]: 1.1 (13.7)
SMILES: N#CCNC(=O)c1ccc(-c2ccnc(Nc3ccc(N4CCOCC4=O)cc3)n2)cc1 [M-21]

SMILES: N#CCNC(=O)c1ccc(-c2ccnc(Nc3ccc(N4CCOCC4)cc3)n2)cc1 [Momelotinib, momelotinib]
patients who discontinued because of AEs ([1]; all 21 patients, n = 9): 42.9%
patients with AEs leading to dose interruptions or dose modifications [1]: 47.6%
maximum tolerated dose (MTD) of momelotinib ([1]; b.i.d., in combination with trametinib 1.0 mg q.d. (dose level M3)): 150 mg
patients who discontinued because of PD [4]: 47.6%
Cmax and AUCtau with b.i.d. dosing [3]: similar
dose proportionality of Cmax and AUCtau [3]: more than dose-proportional increases
maximum momelotinib plasma concentrations ([3]; discussion summary): approximately 300 ng/mL
maximum momelotinib plasma concentrations ([3]; equal to approximately 300 ng/mL): 0.72 µmol/L
Cmax [3, 5]: 136 ng/mL
Cmax [3, 6]: 572 ng/mL
Cmax [3, 7]: 318 ng/mL
Cmax [3, 8]: 290 ng/mL
Cmax [3, 9]: 359 ng/mL
Tmax [3, 5]: 1.9 h
Tmax [3, 6]: 2 h
Tmax [3, 7]: 0.9 h
Tmax [3, 8]: 1.1 h
half-life [3, 5]: 414 min
half-life [3, 6]: 522 min
half-life [3, 7]: 498 min
half-life [3, 8]: 366 min
AUCtau, mean (%CV) ([3]; day 15 of cycle 1, M1: momelotinib 100 mg q.d. with trametinib 1.0 mg q.d.): 774.3 (47.1) ng/mL/h
AUCtau, mean (%CV) ([3]; day 15 of cycle 1, M2A: momelotinib 200 mg q.d. with trametinib 1.0 mg q.d.): 3901.9 (48.2) ng/mL/h
AUCtau, mean (%CV) ([3]; day 15 of cycle 1, M2B: momelotinib 100 mg b.i.d. with trametinib 1.0 mg q.d.): 2568.3 (53.0) ng/mL/h
AUCtau, mean (%CV) ([3]; day 15 of cycle 1, M3: momelotinib 150 mg b.i.d. with trametinib 1.0 mg q.d.): 2214.1 (71.5) ng/mL/h
AUCtau, mean (%CV) ([3]; day 15 of cycle 1, TI: momelotinib 150 mg b.i.d. with trametinib 1.5 mg q.d.): 1871.1 (8.2) ng/mL/h
MTD of momelotinib as a single agent (myelofibrosis patients): 200 mg
